Assay results: ChEMBL document CHEMBL1131235, “(R)-(+)-2-[[[3-(Morpholinomethyl)-2H-chromen-8-yl]oxy]methyl] morpholine methanesulfonate: a new selective rat 5-hydroxytryptamine1B receptor antagonist” (J Med Chem, 1998)

Key:
[1] = molecular target: 5-hydroxytryptamine receptor 1B (Rattus norvegicus, UniProt P28564); assay: Binding affinity against 5-hydroxytryptamine 1B receptor in membranes of Rat cerebral cortex; type: tissue-based
How it was run: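 Rat cerebral cortical membranes labelled with [125I]iodocyanopindolol in the presence of 60 μM isoproterenol to block β-adrenoceptor binding. Nonspecific binding was defined with 10 μM 5-HT.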

Rattus norvegicus [2] = assay: Effect on the wet dog shake response(WDS) in rats after 8 determinations at a dose of 1 mg/kg, sc pretreated with saline; conditions: route subcutaneous
Rattus norvegicus [3] = assay: Effect on the wet dog shake response(WDS) in rats after 8 determinations at a dose of 1 mg/kg, sc pretreated with 200 mg/kg ip of pCPA.

Chain of 5-hydroxytryptamine receptor 1B (P28564 whole entry): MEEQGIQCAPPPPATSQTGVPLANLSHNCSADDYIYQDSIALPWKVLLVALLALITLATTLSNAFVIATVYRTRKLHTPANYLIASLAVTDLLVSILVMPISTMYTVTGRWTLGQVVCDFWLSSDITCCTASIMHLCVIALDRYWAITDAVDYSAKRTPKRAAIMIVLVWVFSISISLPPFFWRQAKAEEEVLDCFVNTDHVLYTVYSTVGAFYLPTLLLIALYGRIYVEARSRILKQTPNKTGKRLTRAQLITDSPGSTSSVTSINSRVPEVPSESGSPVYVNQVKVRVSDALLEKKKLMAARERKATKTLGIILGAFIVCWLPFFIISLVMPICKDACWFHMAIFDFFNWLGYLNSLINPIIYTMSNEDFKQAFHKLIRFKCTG

Ki [1]	SMILES	No. of WDS/60 min (Rattus norvegicus [2])	No. of WDS/60 min (Rattus norvegicus [3])
445 nM	N#CC1=Cc2cccc(OCC3CNCCO3)c2CC1 (racemic)	–	–
–	c1ccc2nc(N3CCNCC3)ccc2c1 [QUIPAZINE]	36	30
250 nM	N#CC1=Cc2cccc(OCC3CNCCO3)c2OC1 (racemic)	–	–
1400 nM	N#CC1=Cc2cccc(OCC3CCCNC3)c2OC1 (racemic)	–	–
60 nM	C1=C(CN2CCOCC2)COc2c1cccc2OCC1CNCCO1 (racemic)	–	–
3600 nM	CN1CCOC(COc2cccc3c2OCC(C#N)=C3)C1 (racemic)	–	–
240 nM	O=C(C1=Cc2cccc(OCC3CNCCO3)c2OC1)N1CCOCC1 (stereo not drawn)	–	–
